Test results reported in ChEMBL document CHEMBL3286128 (J Med Chem, 2014).
Active and inactive are the calls of the source. The rule behind the calls is not given here.

Key:
[1] = Retention time of the compound by HPLC analysis; format: physicochemical
Summary of the method: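 Preparative HPLC run as a linear gradient of solvent B over 30 min, starting at 30% B and ending at 70% or 80% B depending on the compound. Retention time was taken at elution.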

HOS = assay: Cytotoxicity against human HOS cells assessed as ATP level by luciferase reporter assay; format: cell-based
Summary of the method: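 HOS cells were exposed to compound and viability was read as ATP level by luciferase reporter. […] SI is CC50 divided by WT-vector EC50.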

[2] = target: T1, Human immunodeficiency virus type 1 integrase (Human immunodeficiency virus 1, UniProt Q7ZJM1); assay: Inhibition of strand transfer activity of HIV-1 integrase using [gamma-32P]-labeled DNA as substrate
Summary of the method: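 Gel-based assay with radiolabelled oligonucleotide substrate and Mg2+ cofactor, measuring strand transfer by recombinant HIV-1 integrase. IC50 determined.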

[3] = target: T1, Human immunodeficiency virus type 1 integrase
[4] = system: Human immunodeficiency virus 1; assay: Antiviral activity against HIV-1 harboring wild type integrase infected in human HOS cells pretreated with compound for 3 hrs by single-round HIV-1 infectivity assay; format: functional, organism-based; conditions: Human immunodeficiency virus 1, HOS
[5] = system: Human immunodeficiency virus 1; assay: Ratio of EC50 for raltegravir-resistant HIV-1 harboring integrase Y143R mutant infected in human HOS cells to EC50 for HIV-1 harboring integrase wild type integrase infected in human HOS cells; format: functional
[6] = system: Human immunodeficiency virus 1; assay: Ratio of EC50 for INSTI-resistant HIV-1 harboring integrase R263K mutant infected in human HOS cells to EC50 for HIV-1 harboring integrase wild type integrase infected in human HOS cells; format: functional
[7] = system: Human immunodeficiency virus 1; assay: Antiviral activity against INSTI-resistant HIV-1 harboring integrase R263K mutant infected in human HOS cells pretreated with compound for 3 hrs by single-round HIV-1 infectivity assay; format: functional, organism-based; conditions: Human immunodeficiency virus 1, HOS
Summary of the method: (§1)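 VSV-g-pseudotyped single-round HIV-1 luciferase vector (WT or mutant IN) made in 293T cells by calcium phosphate transfection, supernatant harvested at 48 h. HOS cells were seeded the day before, then pretreated with compound, 11 serial dilutions from 10 μM to 0.0005 μM, at 37 °C for 3 h. Virus was added and cells kept 48 h at 37 °C. Luciferase was read and normalised to infectivity without compound.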

[8] = system: Human immunodeficiency virus 1; assay: Antiviral activity against raltegravir-resistant HIV-1 harboring integrase G140S/Q148H double mutant infected in human HOS cells pretreated with compound for 3 hrs by single-round HIV-1 infectivity assay; format: functional, organism-based; conditions: Human immunodeficiency virus 1, HOS
[9] = system: Human immunodeficiency virus 1; assay: Antiviral activity against INSTI-resistant HIV-1 harboring integrase G118R mutant infected in human HOS cells pretreated with compound for 3 hrs by single-round HIV-1 infectivity assay; format: functional, organism-based; conditions: Human immunodeficiency virus 1, HOS; summary of the method: as §1
[10] = system: Human immunodeficiency virus 1; assay: Ratio of EC50 for INSTI-resistant HIV-1 harboring integrase G118R mutant infected in human HOS cells to EC50 for HIV-1 harboring integrase wild type integrase infected in human HOS cells; format: functional
[11] = Selectivity index, ratio of CC50 for human HOS cells to EC50 for HIV-1 harboring wild type integrase infected in human HOS cells; format: toxicity, cell-based; conditions: read-out: Ratio CC50/EC50
Summary of the method: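 HOS cells were exposed to compound and viability was read as ATP level by luciferase reporter. SI is CC50 divided by WT-vector EC50.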

[12] = system: Human immunodeficiency virus 1; assay: Ratio of EC50 for raltegravir-resistant HIV-1 harboring integrase N155H mutant infected in human HOS cells to EC50 for HIV-1 harboring integrase wild type integrase infected in human HOS cells; format: functional
[13] = system: Human immunodeficiency virus 1; assay: Antiviral activity against raltegravir-resistant HIV-1 harboring integrase Y143R mutant infected in human HOS cells pretreated with compound for 3 hrs by single-round HIV-1 infectivity assay; format: functional, organism-based; conditions: Human immunodeficiency virus 1, HOS
[14] = system: Human immunodeficiency virus 1; assay: Antiviral activity against raltegravir-resistant HIV-1 harboring integrase N155H mutant infected in human HOS cells pretreated with compound for 3 hrs by single-round HIV-1 infectivity assay; format: functional, organism-based; conditions: Human immunodeficiency virus 1, HOS
[15] = system: Human immunodeficiency virus 1; assay: Ratio of EC50 for raltegravir-resistant HIV-1 harboring integrase G140S/Q148H double mutant infected in human HOS cells to EC50 for HIV-1 harboring integrase wild type integrase infected in human HOS cells; format: functional
[16] = target: Human immunodeficiency virus type 1 reverse transcriptase (Human immunodeficiency virus 1) (UniProt Q72547); assay: Inhibition of HIV-1 reverse transcriptase RNase H activity-mediated -8 cleavage assessed as retention of -17 cleavage at 10 uM by agarose gel electrophoresis
[17] = system: Human immunodeficiency virus 1; assay: Antiviral activity against HIV-1 harboring wild type integrase infected in human HOS cells pretreated with compound for 3 hrs by single-round HIV-1 infectivity assay in presence of 10% fetal bovine serum; format: functional, organism-based; conditions: Human immunodeficiency virus 1, HOS; summary of the method: as §1
[18] = target: Human immunodeficiency virus type 1 reverse transcriptase (Human immunodeficiency virus 1) (UniProt Q72547); assay: Inhibition of HIV-1 DNA-dependent DNA polymerase activity of reverse transcriptase after 60 mins by agarose gel electrophoresis
[19] = system: Human immunodeficiency virus 1; assay: Antiviral activity against HIV-1 harboring wild type integrase infected in human HOS cells pretreated with compound for 3 hrs by single-round HIV-1 infectivity assay in presence of 5% fetal bovine serum; format: functional, organism-based; conditions: Human immunodeficiency virus 1, HOS; summary of the method: as §1
[20] = system: Human immunodeficiency virus 1; assay: Antiviral activity against HIV-1 harboring wild type integrase infected in human HOS cells pretreated with compound for 3 hrs by single-round HIV-1 infectivity assay in presence of 15% fetal bovine serum; format: functional, organism-based; conditions: Human immunodeficiency virus 1, HOS; summary of the method: as §1

T1 sequence (Q7ZJM1 whole entry): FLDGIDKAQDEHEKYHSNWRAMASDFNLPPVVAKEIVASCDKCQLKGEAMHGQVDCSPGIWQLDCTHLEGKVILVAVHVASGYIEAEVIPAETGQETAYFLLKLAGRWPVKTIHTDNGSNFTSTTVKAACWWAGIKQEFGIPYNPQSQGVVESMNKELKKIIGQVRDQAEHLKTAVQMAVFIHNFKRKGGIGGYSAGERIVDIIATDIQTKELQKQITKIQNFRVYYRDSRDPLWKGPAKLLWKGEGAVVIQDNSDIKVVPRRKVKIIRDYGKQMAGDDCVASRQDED

Compound	Retention_time [1] [min]	CC50 (HOS) [nM]	IC50 [2] [nM]	IC50 [3] [nM]	EC50 [4] [nM]	Ratio EC50 [5]	EC50 [8] [nM]	selectivity ratio [11]	EC50 [13] [nM]	EC50 [14] [nM]	also measured
CC(C)Nc1c(C(=O)NCc2ccc(F)cc2F)c(=O)n(O)c2ncccc12	17	> 250000	16	1800	7.2						
O=C(NCc1ccc(F)cc1F)c1c(NCCO)c2cccnc2n(O)c1=O	21.6	24000	10	550	5.2	0.88	43	4620	4.6	25	Ratio EC50 [6]: 5; EC50 [7]: 26 nM; EC50 [9]: 27 nM; Ratio EC50 [10]: 5; Ratio EC50 [12]: 5; Ratio EC50 [15]: 8
CNc1c(C(=O)NCc2ccc(F)cc2F)c(=O)n(O)c2ncccc12	26.4	> 250000	27	3700	3.1						
COC(=O)[C@@H](Nc1c(C(=O)NCc2ccc(F)cc2F)c(=O)n(O)c2ncccc12)c1ccccc1	22.6	> 250000									
O=C(NCc1ccc(F)cc1F)c1c(Nc2ccc(-c3ccccc3)cc2)c2cccnc2n(O)c1=O	22.8	> 250000	340	52000	372	1		> 672			
O=C(NCc1ccc(F)cc1F)c1c(N2CCOCC2)c2cccnc2n(O)c1=O	20.5	8400	79	77000	1200	1.5	6920	7	1800	3730	Ratio EC50 [12]: 3; Ratio EC50 [15]: 6
CCOC(=O)[C@@H]1CCCN1c1c(C(=O)NCc2ccc(F)cc2F)c(=O)n(O)c2ncccc12	12.5	18000	310	86000	590	3		31	1660		
COC(=O)[C@H](CO)Nc1c(C(=O)NCc2ccc(F)cc2F)c(=O)n(O)c2ncccc12	15.9	> 250000	8.4	5800	9.7						
CC(=O)OCCNc1c(C(=O)NCc2ccc(F)cc2F)c(=O)n(O)c2ncccc12	23.6	> 250000	27	5300	4.5	1	35	> 55600	4.8	3.1	Ratio EC50 [6]: 4; EC50 [7]: 16 nM; inhibition [16]: Active; EC50 [9]: 44 nM; Ratio EC50 [10]: 10; EC50 [17]: 4.5 nM; inhibition [18]: Active; EC50 [19]: 4.5 nM; Ratio EC50 [12]: 0.69; EC50 [20]: 4.5 nM; Ratio EC50 [15]: 8
O=C(NCc1ccc(F)cc1F)c1c(NC2CCCCCC2)c2cccnc2n(O)c1=O	25.8	68000	460	13000	12	0.55	35	5670	6.6	14	Ratio EC50 [12]: 1; Ratio EC50 [15]: 3
COC(=O)[C@H](Nc1c(C(=O)NCc2ccc(F)cc2F)c(=O)n(O)c2ncccc12)c1ccccc1	26.3				7.4					22	
CN(C)c1c(C(=O)NCc2ccc(F)cc2F)c(=O)n(O)c2ncccc12	21.6	13000	87	21000	268	1	6800	49	273	2300	Ratio EC50 [12]: 9; Ratio EC50 [15]: 25
Nc1c(C(=O)NCc2ccc(F)cc2F)c(=O)n(O)c2ncccc12	19.5	> 250000			1.1						EC50 [7]: 6.4 nM; inhibition [16]: Active; EC50 [9]: 16 nM; EC50 [17]: 1.1 nM; inhibition [18]: Active; EC50 [19]: 1.1 nM; EC50 [20]: 1.1 nM
C[C@@H]1CCO[C@H]2Cn3cc(C(=O)NCc4ccc(F)cc4F)c(=O)c(O)c3C(=O)N12 [DOLUTEGRAVIR]					1.6		5.8		4.3	3.6	EC50 [7]: 11 nM; EC50 [9]: 13 nM
O=C(NCc1ccc(F)cc1F)c1c(Nc2ccc3c(c2)Cc2ccccc2-3)c2cccnc2n(O)c1=O	21.3	> 250000	840	46000	171	3		> 1460			
COC(=O)[C@H](C)Nc1c(C(=O)NCc2ccc(F)cc2F)c(=O)n(O)c2ncccc12	26.4				4.2						
COC(=O)[C@@H](CO)Nc1c(C(=O)NCc2ccc(F)cc2F)c(=O)n(O)c2ncccc12	20.5		13	4400	14.2						
O=C(NCc1ccc(F)cc1F)c1c(NCCc2ccccc2)c2cccnc2n(O)c1=O	22	> 250000	50	8000	14						
O=C(NCc1ccc(F)cc1F)c1c(NCCCCc2ccccc2)c2cccnc2n(O)c1=O	26.7	102000	280	12000	50	0.8	243	2040	40	116	Ratio EC50 [12]: 2; Ratio EC50 [15]: 5
O=C(NCc1ccc(F)cc1F)c1c(Nc2ccccc2)c2cccnc2n(O)c1=O	20.2	> 250000	18	6900	14						
Nc1ccc(-c2ccc(Nc3c(C(=O)NCc4ccc(F)cc4F)c(=O)n(O)c4ncccc34)cc2)cc1	15.6	> 250000	130	80000	6.3	16		> 39700			
CCCCCNc1c(C(=O)NCc2ccc(F)cc2F)c(=O)n(O)c2ncccc12	23.7	94000	24	8200	7.4						
N#Cc1ccc(-c2ccc(Nc3c(C(=O)NCc4ccc(F)cc4F)c(=O)n(O)c4ncccc34)cc2)cc1	22.3	> 250000	130	70000	123	3		> 2030			
COC(=O)[C@@H](C)Nc1c(C(=O)NCc2ccc(F)cc2F)c(=O)n(O)c2ncccc12	26.4	> 250000			11.3		89		8.1		
NCCNc1c(C(=O)NCc2ccc(F)cc2F)c(=O)n(O)c2ncccc12	25.9	9600	39	4500	35						
